Where a SMILES comes first, the peptide text is derived from it. [ ]: non-standard residue; d: D form. d2Nal = N[C@H](Cc1ccc2ccccc2c1)C(=O)O; Nle = CCCC[C@H](N)C(=O)O
Key:
Melanocortin receptor 4 [1] = biological target: T1, Melanocortin receptor 4 (Homo sapiens, UniProt P32245); type: cell-based, HEK293
Melanocortin receptor 5 [2] = biological target: T2, Melanocortin receptor 5 (Homo sapiens, UniProt P33032); type: cell-based, HEK293
Melanocortin receptor 3 [3] = biological target: T3, Melanocortin receptor 3 (Homo sapiens, UniProt P41968); type: cell-based, HEK293
T3 sequence (P41968 whole entry): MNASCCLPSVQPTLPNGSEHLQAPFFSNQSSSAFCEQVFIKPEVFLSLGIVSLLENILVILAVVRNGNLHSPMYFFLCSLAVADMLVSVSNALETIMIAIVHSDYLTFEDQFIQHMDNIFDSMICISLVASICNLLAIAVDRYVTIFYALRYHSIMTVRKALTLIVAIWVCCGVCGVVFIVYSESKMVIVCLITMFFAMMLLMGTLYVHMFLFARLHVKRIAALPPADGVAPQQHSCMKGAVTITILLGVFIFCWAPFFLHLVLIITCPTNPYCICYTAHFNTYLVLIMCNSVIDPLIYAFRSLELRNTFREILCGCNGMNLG

Melanocortin receptor 3 [4] = biological target: T3, Melanocortin receptor 3; experiment: Effective concentration for intracellular cAMP accumulation in human melanocortin 3 receptor expressing HEK 293 cells; (N = 4); type: functional, cell-based, HEK293
Summary of the method: (§1)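 HEK293 cells transfected with human MCRs, grown in MEM with 10% FBS, seeded 48 h before at 100 000 cells/well. Stopped with ice-cold Tris/EDTA, boiled 15 min, centrifuged; cAMP in supernatant measured by competitive binding kit. EC50 and maximal response by nonlinear least-squares fit.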

Melanocortin receptor 5 [5] = biological target: T2, Melanocortin receptor 5; experiment: Effective concentration for intracellular cAMP accumulation in human melanocortin 5 receptor expressing HEK 293 cells; (N = 4); type: functional, cell-based, HEK293; summary of the method: as §1
Melanocortin receptor 4 [6] = biological target: T1, Melanocortin receptor 4; experiment: Effective concentration for intracellular cAMP accumulation in human melanocortin 4 receptor expressing HEK 293 cells; (N = 4); type: functional, cell-based, HEK293
[7] = biological target: T4, Melanocyte-stimulating hormone receptor (Homo sapiens, UniProt Q01726); experiment: Effective concentration for intracellular cAMP accumulation in human melanocortin 1 receptor expressing HEK 293 cells; (N = 4); type: functional, cell-based, HEK293; summary of the method: as §1
Target sequence in this assay (Q01726 whole entry): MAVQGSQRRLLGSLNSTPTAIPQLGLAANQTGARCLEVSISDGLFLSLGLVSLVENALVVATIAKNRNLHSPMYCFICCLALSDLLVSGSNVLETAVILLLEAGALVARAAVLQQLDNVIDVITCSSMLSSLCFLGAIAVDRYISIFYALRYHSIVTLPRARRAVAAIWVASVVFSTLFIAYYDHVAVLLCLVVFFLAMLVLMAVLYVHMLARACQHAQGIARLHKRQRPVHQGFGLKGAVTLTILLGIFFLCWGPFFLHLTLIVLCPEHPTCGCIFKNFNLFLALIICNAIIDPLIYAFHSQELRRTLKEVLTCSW

Melanocortin receptor 5 [8] = biological target: T2, Melanocortin receptor 5; experiment: Effective concentration for intracellular cAMP accumulation in human melanocortin 5 receptor expressing HEK 293 cells; (N = 4), No activity; type: functional, cell-based; details: hek293
Summary of the method: as §1, with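 “cells/well. Preincubated 1 min at 37 °C in EBSS with IBMX, then exposed 3 min at 37 °C to peptide (10^-10 to 10^-5 M).” for “cells/well.”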

[9] = biological target: T4, Melanocyte-stimulating hormone receptor; type: cell-based, HEK293
Target sequence in this assay (Q01726 whole entry): as above

[10] = biological target: T4, Melanocyte-stimulating hormone receptor; experiment: Maximal effect on human melanocortin 1 receptor expressing HEK 293 cells; type: functional, cell-based; details: HEK293; summary of the method: as §1
Target sequence in this assay (Q01726 whole entry, looked up): as the sequence (Q01726 whole entry) above

Melanocortin receptor 4 [11] = biological target: T1, Melanocortin receptor 4; details: HEK293
Melanocortin receptor 3 [12] = biological target: T3, Melanocortin receptor 3; experiment: Maximal effect on human melanocortin 3 receptor expressing HEK 293 cells; type: functional, cell-based; details: HEK293; summary of the method: as §1
Melanocortin receptor 5 [13] = biological target: T2, Melanocortin receptor 5; experiment: Maximal effect on human melanocortin 5 receptor expressing HEK 293 cells; type: functional, cell-based; details: HEK293; summary of the method: as §1

T1 sequence (P32245 whole entry): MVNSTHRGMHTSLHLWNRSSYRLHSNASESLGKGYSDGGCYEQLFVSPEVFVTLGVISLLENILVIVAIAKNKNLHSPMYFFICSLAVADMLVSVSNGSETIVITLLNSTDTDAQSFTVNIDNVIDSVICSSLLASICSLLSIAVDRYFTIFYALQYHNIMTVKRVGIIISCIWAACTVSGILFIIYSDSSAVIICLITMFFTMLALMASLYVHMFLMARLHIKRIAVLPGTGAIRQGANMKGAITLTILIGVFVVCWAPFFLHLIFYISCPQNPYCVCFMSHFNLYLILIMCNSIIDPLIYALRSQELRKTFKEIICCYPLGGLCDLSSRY
T2 sequence (P33032 whole entry): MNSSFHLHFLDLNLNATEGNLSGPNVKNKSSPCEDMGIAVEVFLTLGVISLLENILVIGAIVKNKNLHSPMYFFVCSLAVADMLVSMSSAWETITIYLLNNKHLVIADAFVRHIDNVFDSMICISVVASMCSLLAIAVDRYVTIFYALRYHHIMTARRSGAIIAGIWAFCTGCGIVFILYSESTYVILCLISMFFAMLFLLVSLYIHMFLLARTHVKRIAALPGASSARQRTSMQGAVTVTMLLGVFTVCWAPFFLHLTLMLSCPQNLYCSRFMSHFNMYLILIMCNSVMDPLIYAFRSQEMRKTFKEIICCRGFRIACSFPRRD

Compound | IC50 (Melanocortin receptor 4 [1]) | IC50 (Melanocortin receptor 5 [2]) | IC50 (Melanocortin receptor 3 [3]) | EC50 (Melanocortin receptor 3 [4]) | EC50 (Melanocortin receptor 5 [5]) | EC50 [7] | EC50 (Melanocortin receptor 4 [6]) | IC50 [9] | also measured
CCCC[C@H](NC(=O)[C@@H](NC(=O)[C@@H](N)Cc1ccc(O)cc1)C(C)C)C(=O)NCC(=O)N1CCC[C@H]1C(=O)N[C@@H](Cc1ccccc1)C(=O)N[C@@H](CCCN=C(N)N)C(=O)N[C@H](Cc1ccc2ccccc2c1)C(=O)N[C@@H](CC(=O)O)C(=O)N[C@@H](CCCN=C(N)N)C(=O)N[C@@H](Cc1ccccc1)C(=O)NCC(N)=O |  | 650 nM | 32 nM | 13 nM | 250 nM |  |  |  | 
CCCC[C@H](NC(=O)[C@@H](NC(=O)[C@@H](N)Cc1ccc(O)cc1)C(C)C)C(=O)NCC(=O)N[C@H](Cc1ccc2ccccc2c1)C(=O)N[C@@H](Cc1ccccc1)C(=O)N[C@@H](CCCN=C(N)N)C(=O)N[C@@H](Cc1c[nH]c2ccccc12)C(=O)N[C@@H](CC(=O)O)C(=O)N[C@@H](CCCN=C(N)N)C(=O)N[C@@H](Cc1ccccc1)C(=O)NCC(N)=O |  |  |  |  |  |  |  |  | IC50 (Melanocortin receptor 4 [1]; hek293): 1990 nM; IC50 (Melanocortin receptor 5 [2]; hek293): 1000 nM; IC50 (Melanocortin receptor 3 [3]; hek293): 3000 nM; EC50 (Melanocortin receptor 3 [4]; hek293): > 10000 nM; EC50 (Melanocortin receptor 5 [5]; hek293): 870 nM; EC50 (Melanocortin receptor 4 [6]; hek293): > 10000 nM
CCCC[C@H](NC(=O)[C@@H](NC(=O)[C@@H](N)Cc1ccc(O)cc1)C(C)C)C(=O)NCC(=O)N1CCC[C@H]1C(=O)N[C@H](Cc1ccc2ccccc2c1)C(=O)N[C@@H](CCCN=C(N)N)C(=O)N[C@H](Cc1ccc2ccccc2c1)C(=O)N[C@@H](CC(=O)O)C(=O)N[C@@H](CCCN=C(N)N)C(=O)N[C@@H](Cc1ccccc1)C(=O)NCC(N)=O | 4 nM | 2 nM | 3 nM | 11 nM |  | 2 nM | 3.3 nM | 2 nM | EC50 (Melanocortin receptor 5 [8]): Not Active
CCCC[C@H](NC(=O)[C@@H](NC(=O)[C@@H](N)Cc1ccc(O)cc1)C(C)C)C(=O)NCC(=O)N1CCC[C@H]1C(=O)N[C@@H](Cc1ccccc1)C(=O)N[C@@H](CCCN=C(N)N)C(=O)N[C@H](Cc1ccc2ccccc2c1)C(=O)N[C@@H](CC(=O)O)C(=O)N[C@@H](CCCN=C(N)N)C(=O)N[C@@H](Cc1ccccc1)C(=O)NCC(=O)O |  |  |  |  |  |  |  |  | Maximal effect [10]: 120%; Maximal effect (Melanocortin receptor 4 [11]): 14%; Maximal effect (Melanocortin receptor 3 [12]): 28%; Maximal effect (Melanocortin receptor 5 [13]): 46%
CCCC[C@H](NC(=O)[C@@H](NC(=O)[C@@H](N)Cc1ccc(O)cc1)C(C)C)C(=O)NCC(=O)N[C@@H](Cc1c[nH]cn1)C(=O)N[C@@H](Cc1ccccc1)C(=O)N[C@@H](CCCN=C(N)N)C(=O)N[C@@H](Cc1c[nH]c2ccccc12)C(=O)N[C@@H](CC(=O)O)C(=O)N[C@@H](CCCN=C(N)N)C(=O)N[C@@H](Cc1ccccc1)C(=O)NCC(=O)O |  |  |  |  |  |  |  |  | Maximal effect (Melanocortin receptor 4 [11]): 100%

More lines, main results first:

IC50 (Melanocortin receptor 4 [1]) | IC50 (Melanocortin receptor 5 [2]) | IC50 (Melanocortin receptor 3 [3]) | EC50 (Melanocortin receptor 3 [4]) | EC50 (Melanocortin receptor 5 [5]) | EC50 [7] | EC50 (Melanocortin receptor 4 [6]) | IC50 [9] | Compound | also measured
64 nM |  |  |  |  |  |  |  | CCCC[C@H](NC(=O)[C@@H](NC(=O)[C@@H](N)Cc1ccc(O)cc1)C(C)C)C(=O)NCC(=O)N[C@@H](Cc1c[nH]cn1)C(=O)N[C@@H](Cc1ccccc1)C(=O)N[C@@H](CCCN=C(N)N)C(=O)N[C@@H](Cc1c[nH]c2ccccc12)C(=O)N[C@@H](CC(=O)O)C(=O)N[C@@H](CCCN=C(N)N)C(=O)N[C@@H](Cc1ccccc1)C(=O)NCC(N)=O | 
20 nM | 3.3 nM | 6 nM | 951 nM | 490 nM | 1.5 nM | 2700 nM | 0.16 nM | CCCC[C@H](NC(=O)[C@@H](NC(=O)[C@@H](N)Cc1ccc(O)cc1)C(C)C)C(=O)NCC(=O)N[C@@H](Cc1cnc[nH]1)C(=O)N[C@H](Cc1ccc2ccccc2c1)C(=O)N[C@@H](CCCNC(=N)N)C(=O)N[C@H](Cc1ccccc1)C(=O)N[C@@H](CC(=O)O)C(=O)N[C@@H](CCCNC(=N)N)C(=O)N[C@@H](Cc1ccccc1)C(=O)NCC(N)=O (H-YV[Nle]GH[d2Nal]R[dF]DRFG-NH2) | 
17 nM |  |  |  |  |  | 29 nM |  | CCCC[C@H](NC(=O)[C@@H](NC(=O)[C@@H](N)Cc1ccc(O)cc1)C(C)C)C(=O)NCC(=O)N[C@@H](Cc1c[nH]cn1)C(=O)N[C@H](Cc1ccccc1)C(=O)N[C@@H](CCCN=C(N)N)C(=O)N[C@H](Cc1c[nH]c2ccccc12)C(=O)N[C@@H](CC(=O)O)C(=O)N[C@@H](CCCN=C(N)N)C(=O)N[C@@H](Cc1ccccc1)C(=O)NCC(N)=O | 
6 nM | 5 nM | 6 nM |  | 200 nM | 2 nM | 36 nM | 0.7 nM | CCCC[C@H](NC(=O)[C@@H](NC(=O)[C@@H](N)Cc1ccc(O)cc1)C(C)C)C(=O)NCC(=O)N[C@@H](Cc1c[nH]cn1)C(=O)N[C@H](Cc1ccccc1)C(=O)N[C@@H](CCCN=C(N)N)C(=O)N[C@H](Cc1ccc2ccccc2c1)C(=O)N[C@@H](CC(=O)O)C(=O)N[C@@H](CCCN=C(N)N)C(=O)N[C@@H](Cc1ccccc1)C(=O)NCC(N)=O | 
